Results: the array DNA melting data of Ke et al. (doi:10.1101/2024.01.08.574731)

How the values were obtained:
[1] = folding enthalpy; higher = less favourable; fluorescence melt of hairpins on a sequencing array, two-state fit; conditions: sodium 0.088 M
Outline: (§1)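 Two-state fits, bootstrapped, provided melting temperature and folding enthalpy from Cy3 fluorescence normalised to pre-quench Cy3 and to control constructs. Library hairpins with annealed Cy3 and quencher oligos were imaged on a sequenced MiSeq flow cell in 50 mM Na-HEPES pH 8.0, 25 mM NaCl, at 2.5 °C intervals up to 60 °C. Four replicates were combined with inverse-variance weighting. A 9.35 °C upward shift was applied to fitted temperatures to match UV melts.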

[2] = melting temperature; fluorescence melt of hairpins on a sequencing array, two-state fit, raised by 9.35 °C to match UV melts; conditions: sodium 0.088 M
Outline: as §1

Row | Sequence | folding enthalpy [1] [kcal/mol] | Tm [2] [°C]
1 | GCTTTTCGAAAGAAGAGC (((.(((....))).))) | -30.7 | 47.4
2 | GCTTTTGAAAAAAAGC ((((((....)))))) | -30.5 | 50.4
3 | GCTTTTGGAAACAAAGGC ((.((((....)))).)) | -28.9 | 43
4 | GGAAAAGAAATTTTCC ((((((....)))))) | -23.4 | 37.7
5 | GGAAACCCGAAAGGGTCC (((..(((....)))))) | -11.7 | 35
6 | GGAAACGAAAGTTCTTCC ((((((....)))..))) | -14.9 | 32.2
7 | GGAAACGAAAGTTGATCC ((((((....)))..))) | -14.5 | 29.3
8 | GGAAACGAAAGTTTGTCC ((((((....)))..))) | -18.8 | 27.4
9 | GGAAAGACGAAAGTCTCC (((..(((....)))))) | -14.5 | 36.4
10 | GGAAAGCGAAAGCTGTCC (((.(((....))).))) | -23.8 | 53.9
11 | GGAAAGGGAAACTTTTCC (((((.(....).))))) | -18.8 | 38.4
12 | GGAAATGCGAAAGCATCC (((..(((....)))))) | -11.7 | 37.1
13 | GGAAATGGAAACACTTCC ((((.((....)).)))) | -31.5 | 30.2
14 | GGAAATGGAAACATTCCC ((.((((....)))).)) | -25.1 | 33.1
15 | GGAAATGGAAACATTTCC (((((((....))))))) | -41.5 | 56.5
16 | GGAACAACGAAAGTTTCC (((..(((....)))))) | -15.5 | 29.9
17 | GGAACACGAAAGTGATCC (((.(((....))).))) | -28.5 | 52.7
18 | GGAACCCCGAAAGGGTCC (((..(((....)))))) | -15.5 | 45.9
19 | GGAACCCGAAAGGGTCC (((.(((....)))))) | -15.8 | 59.7
20 | GGAACCGAAAGGTCGTCC ((((((....)))..))) | -10.8 | 31.4
21 | GGAACCGAAAGGTGCTCC ((((((....)))..))) | -12.5 | 38.8
22 | GGAACCGAAAGGTGTCC ((((((....))).))) | -17.7 | 47.5
23 | GGAACCGGAAACGATTCC ((((.((....)).)))) | -31.3 | 42.8

Row | Sequence | folding enthalpy [1] [kcal/mol] | Tm [2] [°C]
24 | GGAACGCGAAAGCGCTCC (((.(((....))).))) | -28.2 | 55.8
25 | GGAACGGCGAAAGCCTCC (((..(((....)))))) | -10.3 | 31.6
26 | GGAACGGGAAACCATTCC ((((.((....)).)))) | -30.2 | 35.9
27 | GGAACGGGAAACCGTTTC (.(((((....))))).) | -24.5 | 49.7
28 | GGAACTCGAAAGAGCTCC (((.(((....))).))) | -33.9 | 48.2
29 | GGAACTGGAAACAGTTCC (((((((....))))))) | -42.7 | 65.7
30 | GGAACTGGAAACGGTTTC (.(((.(....).))).) | -17.9 | 30.4
31 | GGAAGACCGAAAGGTTCC (((..(((....)))))) | -16 | 37.4
32 | GGAAGAGGAAACTCTCCC ((.((((....)))).)) | -18.2 | 32.9
33 | GGAAGCCGAAAGGCATCC (((.(((....))).))) | -21.9 | 56.1
34 | GGAAGCCGAAAGGCGTCC (((.(((....))).))) | -14.6 | 61.6
35 | GGAAGCGAAAGCTATTCC ((((((....)))..))) | -14.1 | 35.8
36 | GGAAGCGAAAGCTCGTCC ((((((....)))..))) | -11.6 | 29.5
37 | GGAAGCGAAAGCTGCTCC ((((((....)))..))) | -11.8 | 37.9
38 | GGAAGCGAAAGCTGTCC ((((((....))).))) | -14.5 | 47.4
39 | GGAAGCGAAAGCTTATCC ((((((....)))..))) | -9.74 | 34.6
40 | GGAAGCTCGAAAGAGTCC (((..(((....)))))) | -11.6 | 26.2
41 | GGAAGGAAACTTCC (((((....))))) | -24.1 | 46
42 | GGAAGGACGAAAGTCTCC (((..(((....)))))) | -12.8 | 33.1
43 | GGAAGGCGAAAGCCCTCC (((.(((....))).))) | -16.8 | 48.7
44 | GGAAGGGCGAAAGCCTCC (((..(((....)))))) | -11.2 | 41.1
45 | GGAAGTCGAAAGACATCC (((.(((....))).))) | -25.2 | 48.2
46 | GGAAGTGCGAAAGCATCC (((..(((....)))))) | -10.6 | 31.3

Row | Sequence | folding enthalpy [1] [kcal/mol] | Tm [2] [°C]
47 | GGAAGTGGAAACACTTCC (((((((....))))))) | -54 | 61
48 | GGAAGTGGAAACACTTTC (.(((((....))))).) | -26.6 | 45.2
49 | GGAATAACGAAAGTTTCC (((..(((....)))))) | -14.8 | 32.5
50 | GGAATACCGAAAGGTTCC (((..(((....)))))) | -16.1 | 36.4
51 | GGAATACGAAAGTAATCC (((.(((....))).))) | -28.8 | 40.1
52 | GGAATAGCGAAAGCTTCC (((..(((....)))))) | -20.2 | 39.2
53 | GGAATAGGAAACTATTCC (((((((....))))))) | -41.4 | 52.7
54 | GGAATAGGAAACTATTTC (.(((((....))))).) | -29.1 | 30.6
55 | GGAATCACGAAAGTGTCC (((..(((....)))))) | -11.5 | 30.5
56 | GGAATCGAAAGATCTTCC ((((((....)))..))) | -20.9 | 30.6
57 | GGAATCGAAAGATGCTCC ((((((....)))..))) | -10.7 | 28.9
58 | GGAATCGAAAGATGGTCC ((((((....)))..))) | -8.55 | 25.8
59 | GGAATCGAAAGATGTTCC ((((((....)))..))) | -8.43 | 22.8
60 | GGAATGACGAAAGTCTCC (((..(((....)))))) | -13.3 | 28.8
61 | GGAATTGGAAACAGTTCC ((((.((....)).)))) | -27.3 | 42.9
62 | GGACAACGAAAGTTCTCC (((.(((....))).))) | -22.8 | 31.3
63 | GGACAAGGAAACTTGTTC (.(((((....))))).) | -25.9 | 43
64 | GGACACGAAAGTGACTCC ((((((....)))..))) | -14.2 | 40.6
65 | GGACACGAAAGTGGTTCC ((((((....)))..))) | -14.3 | 37.3
66 | GGACACGAAAGTGTATCC ((((((....)))..))) | -10.9 | 36.1
67 | GGACACGAAAGTGTTCC ((((((....))).))) | -17.5 | 56
68 | GGACACGGAAACACGTCC ((((..(....)..)))) | -21.8 | 36.4
